Laboratory results taken from the M2OR odorant receptor database.
Positions count from the first letter of the chain named.

What was measured:
Details in all cases: stereoisomer not certain
OR4X2 (Homo sapiens) = target: T1, OR4X2 (Homo sapiens) (UniProt Q8NGF9)
T1 sequence (whole entry): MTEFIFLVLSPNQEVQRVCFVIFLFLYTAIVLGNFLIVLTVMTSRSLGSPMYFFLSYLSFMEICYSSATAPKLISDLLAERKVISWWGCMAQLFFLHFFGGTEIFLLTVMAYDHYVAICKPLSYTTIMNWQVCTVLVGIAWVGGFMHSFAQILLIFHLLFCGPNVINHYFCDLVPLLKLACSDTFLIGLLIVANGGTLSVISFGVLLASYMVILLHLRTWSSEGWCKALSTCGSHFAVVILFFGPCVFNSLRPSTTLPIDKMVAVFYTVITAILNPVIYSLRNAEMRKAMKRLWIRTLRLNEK
Summary of the method: (§1)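 Transient luciferase assays in mammalian cell lines were common, though methods varied by source. The values come from published papers and their supplementary material, with extra details from the original authors when needed. Responsive refers to a measured signal the original authors judged statistically different from baseline, and non-responsive (inactive) to the remainder.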

OR51B5 (Homo sapiens) = target: T2, OR51B5 (Homo sapiens) (UniProt Q9H339)
T2 sequence (whole entry): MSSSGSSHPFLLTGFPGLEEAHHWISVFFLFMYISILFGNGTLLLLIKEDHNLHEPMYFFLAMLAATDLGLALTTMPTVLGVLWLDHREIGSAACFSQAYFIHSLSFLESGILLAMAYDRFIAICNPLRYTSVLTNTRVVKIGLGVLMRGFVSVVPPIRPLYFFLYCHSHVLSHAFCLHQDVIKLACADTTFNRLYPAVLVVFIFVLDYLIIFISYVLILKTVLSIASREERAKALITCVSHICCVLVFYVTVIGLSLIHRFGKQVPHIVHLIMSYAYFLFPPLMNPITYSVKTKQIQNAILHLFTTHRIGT
Summary of the method: as §1

OR51E1 (Homo sapiens) = target: T3, OR51E1 (Homo sapiens) (UniProt Q8TCB6)
T3 sequence (whole entry): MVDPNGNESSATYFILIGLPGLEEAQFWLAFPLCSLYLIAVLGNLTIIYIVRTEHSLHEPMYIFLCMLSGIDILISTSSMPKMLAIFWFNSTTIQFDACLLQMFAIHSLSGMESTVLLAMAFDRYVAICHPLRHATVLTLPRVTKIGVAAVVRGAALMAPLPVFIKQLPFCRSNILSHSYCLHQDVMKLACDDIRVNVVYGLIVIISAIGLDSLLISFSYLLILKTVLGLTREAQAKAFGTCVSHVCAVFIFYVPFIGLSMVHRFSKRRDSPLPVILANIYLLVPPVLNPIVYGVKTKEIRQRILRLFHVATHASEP
Summary of the method: as §1

OR51E2 (Homo sapiens) = target: T4, OR51E2 (Homo sapiens) (UniProt Q9H255)
T4 sequence (whole entry): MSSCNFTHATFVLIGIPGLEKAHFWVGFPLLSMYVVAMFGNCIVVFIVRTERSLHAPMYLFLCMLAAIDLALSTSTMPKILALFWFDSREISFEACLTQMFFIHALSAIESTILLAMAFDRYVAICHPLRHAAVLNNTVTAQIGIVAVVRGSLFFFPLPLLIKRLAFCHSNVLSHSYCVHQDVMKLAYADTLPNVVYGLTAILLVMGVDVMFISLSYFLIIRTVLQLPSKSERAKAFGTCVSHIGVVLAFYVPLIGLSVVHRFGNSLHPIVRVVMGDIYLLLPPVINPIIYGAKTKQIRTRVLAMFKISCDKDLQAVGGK
Summary of the method: as §1

OR4S2 (Homo sapiens) = target: T5, OR4S2 (Homo sapiens) (UniProt Q8NH73)
T5 sequence (whole entry): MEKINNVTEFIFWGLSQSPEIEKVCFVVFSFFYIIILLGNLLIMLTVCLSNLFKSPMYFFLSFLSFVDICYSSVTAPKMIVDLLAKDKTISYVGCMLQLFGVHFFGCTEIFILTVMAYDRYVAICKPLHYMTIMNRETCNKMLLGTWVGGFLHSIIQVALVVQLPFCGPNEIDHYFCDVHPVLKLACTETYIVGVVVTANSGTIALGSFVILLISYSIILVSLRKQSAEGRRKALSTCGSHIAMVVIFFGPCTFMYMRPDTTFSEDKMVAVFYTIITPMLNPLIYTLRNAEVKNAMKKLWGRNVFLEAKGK
Summary of the method: as §1

OR4X1 (Homo sapiens) = target: T6, OR4X1 (Homo sapiens) (UniProt Q8NH49)
T6 sequence (whole entry): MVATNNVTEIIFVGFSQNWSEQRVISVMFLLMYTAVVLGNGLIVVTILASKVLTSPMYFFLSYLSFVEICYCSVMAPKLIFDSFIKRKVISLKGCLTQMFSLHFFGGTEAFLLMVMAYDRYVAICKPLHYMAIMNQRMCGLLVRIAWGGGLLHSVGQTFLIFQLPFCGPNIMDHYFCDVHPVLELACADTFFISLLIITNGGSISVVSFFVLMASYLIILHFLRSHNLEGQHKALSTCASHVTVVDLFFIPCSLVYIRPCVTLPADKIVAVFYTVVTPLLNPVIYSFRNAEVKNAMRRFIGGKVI
Summary of the method: as §1

OR51A2 (Homo sapiens) = target: T7, OR51A2 (Homo sapiens) (UniProt Q8NGJ7)
T7 sequence (whole entry): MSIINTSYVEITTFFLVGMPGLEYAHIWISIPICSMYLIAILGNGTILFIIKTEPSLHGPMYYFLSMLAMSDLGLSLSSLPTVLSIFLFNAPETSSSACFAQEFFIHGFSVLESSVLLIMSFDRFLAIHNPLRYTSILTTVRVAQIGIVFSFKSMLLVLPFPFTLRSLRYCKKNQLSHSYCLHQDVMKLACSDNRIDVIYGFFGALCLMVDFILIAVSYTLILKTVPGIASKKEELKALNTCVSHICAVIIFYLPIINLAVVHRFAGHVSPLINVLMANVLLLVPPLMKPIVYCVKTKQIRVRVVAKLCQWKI
Summary of the method: as §1

OR51A4 (Homo sapiens) = target: T8, OR51A4 (Homo sapiens) (UniProt Q8NGJ6)
T8 sequence (whole entry): T7 sequence (whole entry) with G59E, T94I, S97N, S167N, P227L, E235Q, G267R, M288T, K289N, W311R
Summary of the method: as §1

OR51A7 (Homo sapiens) = target: T9, OR51A7 (Homo sapiens) (UniProt Q8NH64)
T9 sequence (whole entry): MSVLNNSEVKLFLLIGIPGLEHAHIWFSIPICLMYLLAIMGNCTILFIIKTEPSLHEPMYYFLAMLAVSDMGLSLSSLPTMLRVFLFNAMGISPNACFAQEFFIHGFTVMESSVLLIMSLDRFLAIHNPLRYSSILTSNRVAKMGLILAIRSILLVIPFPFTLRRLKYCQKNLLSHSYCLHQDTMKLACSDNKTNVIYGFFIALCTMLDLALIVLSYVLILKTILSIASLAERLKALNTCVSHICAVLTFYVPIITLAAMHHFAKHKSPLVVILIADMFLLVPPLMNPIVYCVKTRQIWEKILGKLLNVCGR
Summary of the method: as §1

OR51B2 (Homo sapiens) = target: T10, OR51B2 (Homo sapiens) (UniProt Q9Y5P1)
T10 sequence (whole entry): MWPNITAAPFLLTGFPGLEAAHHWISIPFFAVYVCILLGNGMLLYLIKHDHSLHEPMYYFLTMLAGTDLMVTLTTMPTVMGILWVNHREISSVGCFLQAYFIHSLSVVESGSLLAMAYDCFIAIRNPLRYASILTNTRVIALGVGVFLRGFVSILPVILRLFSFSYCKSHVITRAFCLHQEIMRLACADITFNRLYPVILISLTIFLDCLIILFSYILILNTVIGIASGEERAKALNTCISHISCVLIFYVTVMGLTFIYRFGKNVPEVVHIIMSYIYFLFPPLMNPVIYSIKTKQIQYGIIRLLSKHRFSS
Summary of the method: as §1

OR51B4 (Homo sapiens) = target: T11, OR51B4 (Homo sapiens) (UniProt Q9Y5P0)
T11 sequence (whole entry): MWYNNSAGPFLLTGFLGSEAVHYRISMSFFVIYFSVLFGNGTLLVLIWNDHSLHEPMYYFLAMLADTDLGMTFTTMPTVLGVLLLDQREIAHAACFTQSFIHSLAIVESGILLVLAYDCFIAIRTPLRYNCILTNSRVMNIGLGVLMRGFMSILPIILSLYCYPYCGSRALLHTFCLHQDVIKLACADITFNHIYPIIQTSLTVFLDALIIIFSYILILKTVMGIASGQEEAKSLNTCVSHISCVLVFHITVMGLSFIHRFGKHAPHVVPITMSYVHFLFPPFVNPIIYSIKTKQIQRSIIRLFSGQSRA
Summary of the method: as §1

OR51B6 (Homo sapiens) = target: T12, OR51B6 (Homo sapiens) (UniProt Q9H340)
T12 sequence (whole entry): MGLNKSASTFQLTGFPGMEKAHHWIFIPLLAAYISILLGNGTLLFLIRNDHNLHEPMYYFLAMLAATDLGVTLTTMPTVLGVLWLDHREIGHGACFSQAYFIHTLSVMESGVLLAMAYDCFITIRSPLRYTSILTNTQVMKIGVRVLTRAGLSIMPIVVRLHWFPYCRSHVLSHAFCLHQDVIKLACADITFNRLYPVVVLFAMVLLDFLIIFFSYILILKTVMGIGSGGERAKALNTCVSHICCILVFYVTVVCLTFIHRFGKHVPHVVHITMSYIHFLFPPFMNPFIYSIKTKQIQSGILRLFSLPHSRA
Summary of the method: as §1

OR51D1 (Homo sapiens) = target: T13, OR51D1 (Homo sapiens) (UniProt Q8NGF3)
T13 sequence (whole entry): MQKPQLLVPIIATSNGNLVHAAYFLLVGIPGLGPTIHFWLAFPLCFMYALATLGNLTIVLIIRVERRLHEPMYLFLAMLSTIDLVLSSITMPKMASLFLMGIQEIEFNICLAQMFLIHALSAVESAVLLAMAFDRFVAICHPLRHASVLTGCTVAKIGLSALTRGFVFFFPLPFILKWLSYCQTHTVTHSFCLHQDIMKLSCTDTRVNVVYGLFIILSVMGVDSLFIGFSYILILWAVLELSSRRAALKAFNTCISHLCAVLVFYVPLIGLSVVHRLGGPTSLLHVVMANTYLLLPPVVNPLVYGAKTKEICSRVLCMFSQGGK
Summary of the method: as §1

OR51F1 (Homo sapiens) = target: T14, OR51F1 (Homo sapiens) (UniProt A6NGY5)
T14 sequence (whole entry): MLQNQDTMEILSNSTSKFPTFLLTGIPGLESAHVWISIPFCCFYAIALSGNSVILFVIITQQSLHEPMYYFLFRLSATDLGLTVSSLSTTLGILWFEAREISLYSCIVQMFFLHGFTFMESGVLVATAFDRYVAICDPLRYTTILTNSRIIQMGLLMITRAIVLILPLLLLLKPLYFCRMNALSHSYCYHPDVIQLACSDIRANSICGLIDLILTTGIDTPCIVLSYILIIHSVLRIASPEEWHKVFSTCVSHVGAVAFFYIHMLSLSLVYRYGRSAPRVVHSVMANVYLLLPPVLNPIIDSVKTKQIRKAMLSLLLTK
Summary of the method: as §1

OR51F2 (Homo sapiens) = target: T15, OR51F2 (Homo sapiens) (UniProt Q8NH61)
T15 sequence (whole entry): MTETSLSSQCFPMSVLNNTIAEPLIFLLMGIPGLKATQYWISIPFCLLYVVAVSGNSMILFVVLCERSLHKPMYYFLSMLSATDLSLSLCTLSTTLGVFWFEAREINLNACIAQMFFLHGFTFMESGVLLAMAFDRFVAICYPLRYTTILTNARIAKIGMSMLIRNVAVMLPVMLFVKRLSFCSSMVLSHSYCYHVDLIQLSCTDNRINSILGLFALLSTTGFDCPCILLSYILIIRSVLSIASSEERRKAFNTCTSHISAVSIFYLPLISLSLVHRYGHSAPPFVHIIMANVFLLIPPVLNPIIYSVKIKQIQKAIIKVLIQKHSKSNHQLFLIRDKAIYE
Summary of the method: as §1

OR51G1 (Homo sapiens) = target: T16, OR51G1 (Homo sapiens) (UniProt Q8NGK1)
T16 sequence (whole entry): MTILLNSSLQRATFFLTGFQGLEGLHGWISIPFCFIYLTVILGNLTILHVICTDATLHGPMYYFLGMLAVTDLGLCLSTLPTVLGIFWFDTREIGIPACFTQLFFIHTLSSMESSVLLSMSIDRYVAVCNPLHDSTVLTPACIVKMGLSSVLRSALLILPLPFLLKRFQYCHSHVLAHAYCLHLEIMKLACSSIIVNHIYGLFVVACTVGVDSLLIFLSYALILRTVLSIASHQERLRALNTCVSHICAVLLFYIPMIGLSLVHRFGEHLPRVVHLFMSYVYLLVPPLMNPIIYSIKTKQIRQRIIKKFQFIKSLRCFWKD
Summary of the method: as §1

OR51G2 (Homo sapiens) = target: T17, OR51G2 (Homo sapiens) (UniProt Q8NGK0)
T17 sequence (whole entry): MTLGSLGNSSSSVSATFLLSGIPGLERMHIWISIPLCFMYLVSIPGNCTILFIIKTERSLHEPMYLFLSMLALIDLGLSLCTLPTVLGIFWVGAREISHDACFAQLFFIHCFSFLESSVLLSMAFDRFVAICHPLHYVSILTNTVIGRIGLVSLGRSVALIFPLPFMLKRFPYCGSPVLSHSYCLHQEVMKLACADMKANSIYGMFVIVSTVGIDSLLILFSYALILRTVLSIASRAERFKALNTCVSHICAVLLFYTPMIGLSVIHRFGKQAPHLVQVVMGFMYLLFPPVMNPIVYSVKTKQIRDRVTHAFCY
Summary of the method: as §1

OR51I1 (Homo sapiens) = target: T18, OR51I1 (Homo sapiens) (UniProt Q9H343)
T18 sequence (whole entry): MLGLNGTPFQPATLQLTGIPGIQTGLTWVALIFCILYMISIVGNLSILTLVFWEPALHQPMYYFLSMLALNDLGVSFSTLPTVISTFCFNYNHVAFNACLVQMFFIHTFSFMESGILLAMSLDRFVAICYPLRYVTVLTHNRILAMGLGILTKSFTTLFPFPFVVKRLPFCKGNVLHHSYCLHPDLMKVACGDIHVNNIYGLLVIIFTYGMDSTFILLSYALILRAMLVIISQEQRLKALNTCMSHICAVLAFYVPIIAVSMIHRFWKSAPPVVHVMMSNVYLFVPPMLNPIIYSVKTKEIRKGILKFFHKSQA
Summary of the method: as §1

Measured: odorant receptor agonist call;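 also: active if original authors judged signal statistically different from baseline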

CC(C)=CCCC(C)=CCO
inactive: OR4X2 (Homo sapiens) | OR51B5 (Homo sapiens) | OR51E1 (Homo sapiens) | OR51E2 (Homo sapiens)

CC(O)C(=O)[O-].[H+] (stereo unspecified)
inactive: OR51B5 (Homo sapiens)

CCCCCCCCCCCCCCCCCC(=O)OC
inactive: OR51B5 (Homo sapiens)

CCCCC(=O)C(C)=O
inactive: OR51B5 (Homo sapiens)

CCCCCCCCCCCCCCCC(=O)OCC
inactive: OR51B5 (Homo sapiens)

CCCCC(S)C(C)CO (stereo unspecified)
inactive: all assays above
